ChEMBL document CHEMBL3588846, “Aryl Pyrazoles as Potent Inhibitors of Arginine Methyltransferases: Identification of the First PRMT6 Tool Compound” (ACS Med Chem Lett, 2015)
Activity calls are given as the source filed them. The rule behind the calls is not given here.

How the values were obtained:
[1] = target: Protein arginine N-methyltransferase 8 (Homo sapiens, UniProt Q9NR22); assay: Inhibition of N-terminal GST tagged full-length human PRMT8 expressed in Escherichia coli (BL21(DE3) pre-incubated for 30 mins before addition of a [3H]SAM and peptide mix
[2] = target: T1, Protein arginine N-methyltransferase 6 (Homo sapiens, UniProt Q96LA8); assay: Inhibition of FLAG and hexa-histidine tagged full-length human PRMT6 expressed in HEK293F cells pre-incubated for 30 mins before addition of a [3H]SAM and peptide mix; assay type: cell-based
A-375 = assay: Effect on PRMT6 expression in human A375 cells transfected with his-tagged PRMT6 at 0.01 to 20 uM incubated for 48 hrs by Western blot method; assay type: functional, cell-based
How it was run: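 A375 cells were transfected with a PRMT6 expression construct, with empty vector as the control, and PRMT6 was overexpressed for 48 h. Compound exposure also lasted 48 h. PRMT6 protein levels were then checked in the treated cells.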

[3] = Unbound fraction in Sprague-Dawley rat plasma at 1 uM at 37 degC by equilibrium dialysis and LC-MS/MS method; assay type: ADME, cell-free
[4] = Clearance in Sprague-Dawley rat at 1 mg/kg, iv administered as single dose by LC-MS/MS method; assay type: ADME, organism-based; conditions: in vivo
[5] = AUC (0 to t) in Sprague-Dawley rat at 5 mg/kg, sc by LC-MS/MS method; assay type: ADME, organism-based; conditions: in vivo
[6] = target: T2, Protein arginine N-methyltransferase 1 (Homo sapiens, UniProt Q99873); assay: Inhibition of PRMT1 in human A375 cells assessed as effect on monomethyl R*GG motif methylation at 0.01 to 20 uM incubated for 48 hrs by Western blot method; assay type: cell-based, A-375
Rattus norvegicus = assay: Time above biochemical PRMT6 IC50 in Sprague-Dawley rat at 5 mg/kg, sc by LC-MS/MS method
[7] = AUC (0 to t) in Sprague-Dawley rat at 1 mg/kg, iv administered as single dose by LC-MS/MS method; assay type: ADME, organism-based; conditions: in vivo
[8] = Oral bioavailability in rat; assay type: ADME, organism-based; conditions: in vivo
[9] = Volume of distribution at steady state in Sprague-Dawley rat at 1 mg/kg, iv administered as single dose by LC-MS/MS method; assay type: ADME, organism-based; conditions: in vivo, read-out: Vdss
[10] = target: T1, Protein arginine N-methyltransferase 6; assay: Inhibition of his-tagged PRMT6 (unknown origin) expressed in human A375 cells assessed as reduction in H3R2 methylation at 0.01 to 20 uM incubated for 48 hrs by Western blot method; assay type: cell-based, A-375
[11] = Permeability of the compound at 10 uM at pH 7.4 by LC-MS/MS based PAMPA method; assay type: physicochemical; conditions: read-out: permeability
[12] = Bioavailability in Sprague-Dawley rat at 5 mg/kg, sc by LC-MS/MS method; assay type: ADME, organism-based; conditions: in vivo
[13] = Unbound fraction in human plasma at 1 uM at 37 degC by equilibrium dialysis and LC-MS/MS method; assay type: ADME, cell-free
[14] = AUC (0 to infinity) in Sprague-Dawley rat at 5 mg/kg, sc by LC-MS/MS method; assay type: ADME, organism-based; set-up: dose 5 mg/kg, route subcutaneous, time infinity; conditions: in vivo
[15] = Cmax in Sprague-Dawley rat at 5 mg/kg, sc by LC-MS/MS method; assay type: ADME, organism-based; set-up: dose 5 mg/kg, route subcutaneous; conditions: in vivo
[16] = Terminal half life in Sprague-Dawley rat at 1 mg/kg, iv administered as single dose by LC-MS/MS method; assay type: ADME, organism-based; conditions: in vivo, read-out: beta t1/2 (converted)
[17] = Tmax in Sprague-Dawley rat at 5 mg/kg, sc by LC-MS/MS method; assay type: ADME, organism-based; conditions: in vivo
[18] = AUC (0 to infinity) in Sprague-Dawley rat at 1 mg/kg, iv administered as single dose by LC-MS/MS method; assay type: ADME, organism-based; set-up: dose 1 mg/kg, route intravenous, time infinity; conditions: in vivo
[19] = Terminal half life in Sprague-Dawley rat at 5 mg/kg, sc by LC-MS/MS method; assay type: ADME, organism-based; conditions: in vivo, read-out: beta t1/2 (converted)
[20] = target: T2, Protein arginine N-methyltransferase 1; assay: Inhibition of N-terminal GST tagged full-length human PRMT1 expressed in high five insect cells pre-incubated for 30 mins before addition of a [3H]SAM and peptide mix

T1 sequence (Q96LA8 whole entry): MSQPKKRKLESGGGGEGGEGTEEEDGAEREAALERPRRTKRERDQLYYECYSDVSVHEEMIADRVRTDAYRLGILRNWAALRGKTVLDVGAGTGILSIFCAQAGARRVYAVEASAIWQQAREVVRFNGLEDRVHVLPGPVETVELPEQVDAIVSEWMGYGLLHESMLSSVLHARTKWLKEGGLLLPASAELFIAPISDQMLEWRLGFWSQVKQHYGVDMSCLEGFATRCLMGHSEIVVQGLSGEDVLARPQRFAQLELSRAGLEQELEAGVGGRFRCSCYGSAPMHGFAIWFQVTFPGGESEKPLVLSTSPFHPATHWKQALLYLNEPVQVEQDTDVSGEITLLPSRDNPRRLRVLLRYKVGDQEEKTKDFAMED
Protein arginine N-methyltransferase 8, sequence (Q9NR22 whole entry): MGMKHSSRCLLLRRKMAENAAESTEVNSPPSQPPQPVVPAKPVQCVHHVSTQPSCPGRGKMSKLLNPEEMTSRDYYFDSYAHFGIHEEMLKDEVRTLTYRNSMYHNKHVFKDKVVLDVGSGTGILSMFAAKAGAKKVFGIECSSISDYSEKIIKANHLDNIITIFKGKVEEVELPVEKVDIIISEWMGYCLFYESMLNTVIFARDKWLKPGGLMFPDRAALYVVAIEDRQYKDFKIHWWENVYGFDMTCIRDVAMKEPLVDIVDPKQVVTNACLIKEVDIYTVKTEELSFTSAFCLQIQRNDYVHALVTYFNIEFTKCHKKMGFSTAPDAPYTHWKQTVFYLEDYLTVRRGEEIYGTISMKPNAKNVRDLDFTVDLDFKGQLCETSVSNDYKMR
T2 sequence (Q99873 whole entry): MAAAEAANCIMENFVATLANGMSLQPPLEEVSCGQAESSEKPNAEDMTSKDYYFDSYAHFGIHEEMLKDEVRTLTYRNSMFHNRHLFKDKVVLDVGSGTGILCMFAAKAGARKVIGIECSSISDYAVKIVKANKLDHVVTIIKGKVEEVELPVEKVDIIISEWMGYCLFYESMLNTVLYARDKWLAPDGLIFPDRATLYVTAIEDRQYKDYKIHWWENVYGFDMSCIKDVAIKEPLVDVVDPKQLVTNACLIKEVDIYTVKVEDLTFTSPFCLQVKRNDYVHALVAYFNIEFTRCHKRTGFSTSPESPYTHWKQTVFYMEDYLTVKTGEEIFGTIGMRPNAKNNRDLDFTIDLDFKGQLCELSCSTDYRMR

CNCCN(C)Cc1n[nH]cc1-c1ccc(Oc2ccccc2C(=O)NC)cc1
IC50 [1]: 65 nM | IC50 [2]: 5 nM

CNCCN(C)Cc1c[nH]nc1-c1ccc(OC(C)C)cc1
IC50 [2]: 11 nM

CNCCN(C)Cc1c[nH]nc1-c1cc(OCCc2ccccc2)cc(C(F)(F)F)c1
IC50 [1]: 23 nM | IC50 [2]: 327 nM

CNCCN(C)Cc1c[nH]nc1-c1cc(OCCC2CCCCC2)cc(C(F)(F)F)c1
IC50 [1]: 21 nM | IC50 [2]: 461 nM

CNCCN(C)Cc1c[nH]nc1-c1ccc(O[C@H]2C[C@H](OCCC3CCOCC3)C2)cc1
Activity (A-375): inactive | fraction unbound at 1 µM [3]: 0.51 | clearance [4]: 19.7 mL/min/kg | AUC(0-t) [5]: 2460 ng·h/mL | IC50 [6]: 7100 nM | Time (Rattus norvegicus): > 12 h | AUC(0-t) [7]: 745 ng·h/mL | bioavailability [8]: < 5% | Vd [9]: 11.1 L/kg | IC50 [10]: 637 nM | Papp at 10 µM [11]: 0.1 ×10⁻⁶ cm/s | bioavailability [12]: 65.6% | fraction unbound at 1 µM [13]: 0.52 | AUC(0-inf) [14]: 2780 ng·h/mL | Cmax [15]: 844 ng/mL | half-life [16]: 8.54 h | Tmax [17]: 0.444 h | AUC(0-inf) [18]: 846 ng·h/mL | half-life [19]: 9.19 h

CCOc1ccc(-c2[nH]ncc2CN(C)CCNC)cc1
IC50 [2]: 25 nM

CC(C)Oc1ccc(-c2[nH]ncc2CN(C)CCN)cc1Cl
IC50 [2]: 8 nM

CN(CCN)Cc1c[nH]nc1-c1ccc(OCCCN2CCOCC2)cc1
IC50 [2]: 13 nM

CNCCN(C)Cc1cn[nH]c1-c1ccc(OC(C)C)c(Cl)c1
IC50 [2]: 10 nM

CNCCN(C)Cc1c[nH]nc1-c1cc(OC(CO)CC(C)C)cc(C(F)(F)F)c1 (stereo not drawn)
IC50 [10]: > 20000 nM

CNCCN(C)Cc1c[nH]nc1-c1ccc(Oc2cccc(C(=O)N(C)C)c2)cc1
IC50 [1]: 179 nM | IC50 [2]: 3 nM

CNCCN(C)Cc1cn[nH]c1-c1ccc(OC(CO)C(C)C)cc1 (stereo not drawn)
IC50 [20]: 27 nM

CNCCN(C)Cc1n[nH]cc1-c1ccc(Oc2cccc(C(=O)N(C)C)c2)cc1
IC50 [1]: 347 nM | IC50 [2]: 2 nM

CC(C)Oc1c(Cl)cc(-c2c[nH]nc2CN(C)CCN)cc1C(F)(F)F
IC50 [1]: 70 nM | IC50 [2]: 320 nM
